# Laboratory results from ChEMBL document CHEMBL2396525, “Synthesis and anti-HCMV activity of 1-[ω-(phenoxy)alkyl]uracil derivatives and analogues thereof” (Bioorg Med Chem, 2013).
# Calls of active or inactive are those of the source. The calls are words filed in the database; no cut-off is given here.
# Experiments:
# Influenza A virus [1] = assay: Antiviral activity against Influenza virus A virus H1N1; type: functional, organism-based
# In short: (§1)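 The assay was a cell-based cytopathicity inhibition test on confluent monolayers with serial compound dilutions. EC50 was the concentration that reduced virus-induced cytopathicity by 50%.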
# Feline coronavirus = assay: Antiviral activity against Feline coronavirus; type: functional, organism-based
# [2] = test system: Human immunodeficiency virus 2; assay: Antiviral activity against HIV2 ROD infected in human CEM cells assessed as inhibition of virus-induced giant cell formation after 4 to 5 days; type: functional, organism-based; settings: ISOLATE ROD, CCRF-CEM
# In short: (§2)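 CEM cells at about 3 × 10^5 cells/mL were infected with 100 CCID50 of HIV per mL, with compound dilutions present. They were incubated 4–5 days at 37 °C in humidified CO2, and syncytia were scored microscopically. EC50 is the concentration that inhibits giant cell formation by 50%.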
# HEL = assay: Cytotoxicity against HEL; type: cell-based; settings: human
# [3] = test system: Respiratory syncytial virus; assay: Antiviral activity against Respiratory syncytial virus Long; type: functional, organism-based
# In short: (§3)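 Confluent HEL, Vero, HeLa or MDCK cell cultures were inoculated with 100 CCID50 of virus alongside varying compound concentrations. Cytopathicity was scored when it reached completion in untreated virus controls. EC50 is the concentration that reduces virus-induced cytopathogenicity by 50%.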
# Human alphaherpesvirus 3 [4] = assay: Antiviral activity against Varicella-zoster virus OKA; type: functional; settings: strain Oka vaccine
# In short: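 Confluent cell monolayers were infected with 10 or 100 PFU of VZV in the presence of serial compound dilutions. Plaque formation was recorded once untreated infected controls reached completion. EC50 was the concentration that reduced plaque formation by 50%.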
# [5] = Cytotoxicity against HEL assessed as minimum cytotoxic concentration required to cause microscopically detectable alteration in cell morphology; type: cell-based; settings: human, HEL cells
# Human respirovirus 3 = assay: Antiviral activity against Parainfluenza virus 3; type: functional, organism-based; in short: as §3
# Sindbis virus = assay: Antiviral activity against Sindbis virus; type: functional, organism-based; in short: as §3
# Human alphaherpesvirus 1 [6] = assay: Antiviral activity against Herpes simplex virus type 1 KOS; type: functional, organism-based; in short: as §3
# Influenza B virus = assay: Antiviral activity against Influenza B virus; type: functional, organism-based; in short: as §1
# Coxsackievirus B4 = assay: Antiviral activity against Coxsackie B4 virus; type: functional, organism-based; in short: as §3
# Human betaherpesvirus 5 [7] = assay: Antiviral actiivty against Human herpesvirus 5 AD169 infected in HEL assessed as reduction of virus-induced plaque formation; type: functional, organism-based; settings: Human betaherpesvirus 5, AD169
# In short: (§4)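 HCMV strains AD-169 and Davis were tested on confluent human embryonic lung fibroblast monolayers infected with 100 PFU in the presence of serial compound concentrations. Plaques were counted once formation was complete in untreated infected controls. EC50 is the concentration that cuts plaque formation by 50%.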
# [8] = test system: Human immunodeficiency virus 1; assay: Antiviral activity against HIV1 3B infected in human CEM cells assessed as inhibition of virus-induced giant cell formation after 4 to 5 days; type: functional, organism-based; settings: CCRF-CEM; in short: as §2
# Influenza A virus [9] = assay: Antiviral activity against Influenza virus A virus H3N2; type: functional, organism-based; in short: as §1
# Vaccinia virus = assay: Antiviral activity against Vaccinia virus Lederle; type: functional, organism-based; settings: Orthopoxvirus vaccinia
# [10] = test system: Vesicular stomatitis virus; assay: Antiviral activity against Vesicular stomatitis virus; type: functional, organism-based
# [11] = test system: Mammalian orthoreovirus 1; assay: Antiviral activity against Reovirus-1; type: functional, organism-based; in short: as §3
# Human alphaherpesvirus 2 [12] = assay: Antiviral activity against Herpes simplex virus type 2 G; type: functional, organism-based; settings: strain G; in short: as §3
# Human betaherpesvirus 5 [13] = assay: Antiviral actiivty against Human herpesvirus 5 Davis infected in HEL assessed as reduction of virus-induced plaque formation; type: functional, organism-based; settings: Human betaherpesvirus 5, Davis; in short: as §4
# Human alphaherpesvirus 3 [14] = assay: Antiviral activity against Varicella-zoster virus YS; type: functional, organism-based
# In short: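 VZV was assayed by plaque formation. Confluent cell cultures received 10 or 100 PFU with varying compound concentrations, and plaques were recorded once complete in untreated infected controls. EC50 is the concentration that reduces plaque formation by 50%.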
# Punta Toro virus = assay: Antiviral activity against Punta Toro virus; type: functional, organism-based; in short: as §3
# Human alphaherpesvirus 2 [15] = assay: Antiviral activity against Herpes simplex virus type 2 Lyons; type: functional, organism-based; in short: as §3
# Human alphaherpesvirus 1 [16] = assay: Antiviral activity against thymidine kinase deficient acyclovir-resistant Herpes simplex virus type 1 KOS; type: functional, organism-based
# [17] = Cytotoxicity against human CEM cells; type: cell-based; settings: CCRF-CEM (CEM) cells
Structure (SMILES),Activity (Influenza A virus [1]),Activity (Feline coronavirus),Activity [2],CC50 (HEL) [µM],Activity [3],Activity (Human alphaherpesvirus 3 [4]),MCC [5] [µM],Activity (Human respirovirus 3),Activity (Sindbis virus),Activity (Human alphaherpesvirus 1 [6]),Activity (Influenza B virus),Activity (Coxsackievirus B4),EC50 (Human betaherpesvirus 5 [7]) [µM],Activity (Influenza A virus [9]),Activity (Vaccinia virus),Activity [10],Activity [11],Activity (Human alphaherpesvirus 2 [12]),EC50 (Human betaherpesvirus 5 [13]) [µM],Activity (Human alphaherpesvirus 3 [14]),other results
O=c1ccn(CCCCCCCCOc2ccc(Br)cc2)c(=O)[nH]1,inactive,inactive,inactive,> 100,inactive,inactive,≥ 100,inactive,inactive,inactive,inactive,inactive,12,inactive,inactive,inactive,inactive,inactive,8.9,inactive,Activity [8]: inactive; Activity (Punta Toro virus): inactive; Activity (Human alphaherpesvirus 2 [15]): inactive; Activity (Human alphaherpesvirus 1 [16]): inactive
O=c1ccn(CCCCCOc2ccc(Br)cc2)c(=O)[nH]1,inactive,inactive,inactive,> 100,inactive,inactive,100,inactive,inactive,inactive,inactive,inactive,9.4,inactive,inactive,inactive,inactive,inactive,12,inactive,Activity [8]: inactive; Activity (Punta Toro virus): inactive; Activity (Human alphaherpesvirus 2 [15]): inactive; Activity (Human alphaherpesvirus 1 [16]): inactive
Cc1cc(C)cc(OCCCCCn2ccc(=O)[nH]c2=O)c1,inactive,inactive,inactive,> 100,inactive,inactive,> 100,inactive,inactive,inactive,inactive,inactive,> 100,inactive,inactive,inactive,inactive,inactive,> 100,inactive,"EC50 ([8]; Human immunodeficiency virus 1, 3B): 24 µM; CC50 [17]: 154 µM; Activity (Punta Toro virus): inactive; Activity (Human alphaherpesvirus 2 [15]): inactive; Activity (Human alphaherpesvirus 1 [16]): inactive"
